Data on nine molecules can be found in paper PMC4448975 (Pharmacology Research & Perspectives, 2015).

For one series, the target named is T1, human ADA2 (Homo sapiens, UniProt Q9NZK5).
T1 sequence (Q9NZK5 30-511): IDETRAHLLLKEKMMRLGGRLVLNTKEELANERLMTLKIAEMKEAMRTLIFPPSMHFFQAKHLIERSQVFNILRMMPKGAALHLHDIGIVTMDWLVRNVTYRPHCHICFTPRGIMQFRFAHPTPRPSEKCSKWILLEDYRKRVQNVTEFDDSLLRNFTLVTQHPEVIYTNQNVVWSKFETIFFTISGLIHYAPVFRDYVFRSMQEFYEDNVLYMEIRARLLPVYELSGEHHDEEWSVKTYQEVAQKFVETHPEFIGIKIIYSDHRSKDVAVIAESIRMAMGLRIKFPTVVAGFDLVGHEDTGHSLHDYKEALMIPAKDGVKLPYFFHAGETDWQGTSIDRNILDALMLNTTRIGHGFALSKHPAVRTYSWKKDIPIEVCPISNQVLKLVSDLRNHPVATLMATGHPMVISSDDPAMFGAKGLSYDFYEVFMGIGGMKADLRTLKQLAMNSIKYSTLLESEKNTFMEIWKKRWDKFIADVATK
Nature of the series: Deamination of substrates in ADA2-expressing HEK293 cells. It is filed as biochemical. Conditions: compared with Mock cells; substance = substrate.

The subject of the next series is Jurkat cells. The experiment in a line: Cell viability. The class given is cell-based, human. Conditions: 24 h, MTT. The method in brief:
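Jurkat cells kept in RPMI-1640 with 10% FBS, penicillin–streptomycin, NaHCO3 and glutamine at 37°C, 5% CO2. Cells were seeded at 1 × 10^4 per well. […] Viability was read by MTT kit. Mean ± SD of three independent determinations; ANOVA with Dunnett's test.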

Series [1] has as its target T2, ADA in mouse erythrocytes (Mus musculus, UniProt P03958).
T2 sequence (P03958 1-352): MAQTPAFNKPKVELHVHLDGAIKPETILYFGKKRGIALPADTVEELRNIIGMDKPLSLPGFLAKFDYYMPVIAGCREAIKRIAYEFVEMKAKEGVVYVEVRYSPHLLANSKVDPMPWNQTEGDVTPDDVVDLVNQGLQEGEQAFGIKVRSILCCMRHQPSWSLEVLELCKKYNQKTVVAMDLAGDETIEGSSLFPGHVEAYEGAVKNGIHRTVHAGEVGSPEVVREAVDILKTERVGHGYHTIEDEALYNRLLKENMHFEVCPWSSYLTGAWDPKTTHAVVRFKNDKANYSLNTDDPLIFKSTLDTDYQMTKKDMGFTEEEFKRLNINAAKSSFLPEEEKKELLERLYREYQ
The experiment in a line: Inhibition of ADA-catalyzed deamination in mouse erythrocytes. It is filed as biochemical. Conditions: for inhibition at 100 µM: read-out: inhibition of the enzyme activity (deamination of cordycepin).

The target of series [2] is T3, ADA in human erythrocytes (Homo sapiens, UniProt P00813).
T3 sequence (P00813 1-363): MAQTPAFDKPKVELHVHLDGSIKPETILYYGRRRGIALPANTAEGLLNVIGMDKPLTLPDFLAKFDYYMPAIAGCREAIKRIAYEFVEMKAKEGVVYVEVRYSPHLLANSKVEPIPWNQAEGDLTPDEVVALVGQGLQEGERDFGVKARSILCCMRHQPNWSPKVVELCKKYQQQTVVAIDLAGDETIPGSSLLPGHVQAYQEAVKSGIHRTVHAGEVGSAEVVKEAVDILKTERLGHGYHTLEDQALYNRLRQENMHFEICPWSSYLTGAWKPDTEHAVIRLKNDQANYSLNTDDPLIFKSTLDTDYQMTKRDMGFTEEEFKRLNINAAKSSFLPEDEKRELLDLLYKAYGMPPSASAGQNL
Nature of the series: Inhibition of ADA-catalyzed deamination of cordycepin in human erythrocytes. The class given is biochemical. In a few lines: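 Human erythrocytes were incubated with cordycepin in 400 mmol/L sodium acetate buffer, pH 5.8, at 37°C after a 3 min preincubation. Inhibitors were present and cordycepin concentrations were varied. Reactions were stopped with acetonitrile and centrifuged. 3′-Deoxyinosine was quantified by reversed-phase HPLC (6% acetonitrile, 1.0 mL/min, 260 nm). Inhibition type and Ki were derived from Dixon plots.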

The target of series [3] is T4, ADA1 in Jurkat cell homogenates (Homo sapiens, UniProt P00813).
T4 sequence (P00813 1-363): T3 sequence (P00813 1-363)
Nature of the series: Inhibition of cordycepin deamination in Jurkat cell homogenates. It is filed as biochemical. The settings on record: substrate 100 μmol/L, inhibitor 50 μmol/L.

As a reminder, the Ki is a dissociation constant, usually derived from enzyme kinetics or from competition with a known ligand. Higher therefore signals a looser hold on the target. As a reminder, the inhibition is the drop in the measured response relative to a control, in per cent.

Consider `Nc1ncnc2c1ncn2[C@H]1C[C@H](O)[C@@H](CO)O1` [2′-deoxyadenosine], for which the “deamination activity toward the substrate in ADA2-expressing HEK293 cells” value on human ADA2 is “comparable to those in Mock cells”. With `Nc1ncnc2c1ncn2[C@@H]1O[C@H](CO)C[C@H]1O` [Cordycepin, 3′-deoxyadenosine], in the series on Jurkat cells (cordycepin alone), the “cell viability of the Jurkat cells” value is “concentration-dependently decreased the cell viability”.

For `C[C@@H]1O[C@@H](O[C@H]2[C@H](Oc3cc(O)c4c(c3)O[C@H](c3ccc(O)cc3)CC4=O)O[C@H](CO)[C@@H](O)[C@@H]2O)[C@H](O)[C@H](O)[C@H]1O` [Naringin, naringin], the Ki came out at 197 µM in series [1] (mouse erythrocytes, substrate 2′-deoxyadenosine, Dixon plot); 371 ± 10.1 µM in series [1] (mouse erythrocytes, substrate adenosine, Dixon plot); 58.8 ± 0.7 µM in series [1] (mouse erythrocytes, substrate cordycepin, Dixon plot); 168 ± 22.4 µM in series [2]. Besides, the “inhibition of cordycepin deamination in the erythrocytes (in words)” value in series [1] (erythrocytes, 100 μmol/L cordycepin, 100 μmol/L inhibitor, 37°C (Fig.4)) is recorded as “moderately inhibited”. Moreover, the “inhibition pattern against the cordycepin deamination” value in series [1] (mouse erythrocytes, Dixon plot) is reported as “competitive”; in series [2] (human erythrocytes, Dixon plot), “competitively”. Besides, the inhibition at 100 µM in series [1] amounted to 20%. Further, the “inhibition of deamination of cordycepin in Jurkat cell homogenates” value in series [3] was “moderately”. On to `OC[C@H]1O[C@@H](n2cnc3c2NC=NC[C@H]3O)C[C@@H]1O` [Pentostatin], for which the “effect on the cytotoxic effect of cordycepin” value in the series on Jurkat cells (Jurkat cells cotreated with cordycepin and 50 μmol/L inhibitor) is recorded as “stronger cytotoxicity”.

Regarding `Nc1ncnc2c1ncn2[C@@H]1O[C@H](CO)[C@@H](O)[C@H]1O` [adenosine], the “deamination activity toward the substrate in ADA2-expressing HEK293 cells” value at human ADA2 is reported as “comparable to those in Mock cells”.

Regarding `O=c1c(O)c(-c2ccc(O)cc2)oc2cc(O)cc(O)c12` [kaempferol], the inhibition at 100 µM in series [1] is 0 to 10%. On the same count and under the same terms, for `O=c1c(O)c(-c2cc(O)c(O)c(O)c2)oc2cc(O)cc(O)c12` [myricetin] the value was 0 to 10%; for `O=C1C[C@@H](c2ccc(O)cc2)Oc2cc(O)cc(O)c21` [naringenin], 0 to 10%; for `O=c1c(O)c(-c2ccc(O)c(O)c2)oc2cc(O)cc(O)c12` [quercetin], 0 to 10%.
